# Measured values from the EternaBench riboswitch data.
# Tests used:
# MS2 coat protein [1] = assay: apparent Kd, MS2 coat protein; higher = weaker binding; RNA-MaP array; theophylline 2 mM where present
# In short: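 Designs were transcribed by stalled E. coli RNA polymerase on Illumina sequencing-chip clusters. They were titrated with SNAP-549-labelled MS2 coat protein from 0.7 or 1.5 nM, doubling to 3 µM, in 100 mM Tris-HCl pH 7.5, 80 mM KCl, 4 mM MgCl2, BSA, DTT, yeast tRNA and Tween-20, without and then with constant ligand. The apparent Kd is the median of filtered per-cluster fits after normalisation of green signal to red-channel RNA signal and control-cluster median Fmax.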
# MS2 coat protein [2] = assay: apparent Kd, MS2 coat protein; higher = weaker binding; RNA-MaP array
# In short: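 For each design, the apparent Kd is the median of binding-curve fits across its clusters. Designs measured on fewer than 10 clusters were dropped. The RNAs were transcribed from sequenced DNA templates on an Illumina sequencing chip and incubated at room temperature, with or without input ligand, with fluorescently labeled MS2 coat protein at 1.5 nM to 3 μM.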
# [3] = designed as: OFF switch for theophylline, no ligand
# [4] = ligand present: theophylline, designed as: OFF switch for theophylline
# [5] = designed as: ON switch for theophylline, no ligand
# [6] = ligand present: theophylline, designed as: ON switch for theophylline
# [7] = designed as: OFF switch for flavin mononucleotide, no ligand
# [8] = ligand present: flavin mononucleotide, designed as: OFF switch for flavin mononucleotide
# [9] = designed as: ON switch for flavin mononucleotide, no ligand
# [10] = ligand present: flavin mononucleotide, designed as: ON switch for flavin mononucleotide
sequence,measurement,setting,value
AUAAGUAAUGUUUCGUGUAUUAUUACAGAUACCAGACUAUCCUAUGUCCCUUGGCAGCUGGAUUACAUGAGGAUCACCCAUGUUG,apparent Kd,MS2 coat protein [1]; [3],16.4 nM
same,apparent Kd,MS2 coat protein [1]; [4],24.9 nM
UGUACAUGAGGAUCACCCAUGUUACAUGAUACCAGACAUGAGAGUGUCCCUUGGCAGCAUGGAGCUGAUACGGCGGGAAGCCGGA,apparent Kd,MS2 coat protein [1]; [5],26.8 nM
same,apparent Kd,MS2 coat protein [1]; [6],32.6 nM
AUGUCGUUGAAUACAGCGGCAUGGAGUGAUACCAGAAUGAUCAAAUUCCCUUGGCAGCAUGACAUGAGGAUCACCCAUGUUCGAU,apparent Kd,MS2 coat protein [1]; [5],111 nM
same,apparent Kd,MS2 coat protein [1]; [6],104 nM
UUUGCACAUGAGGAUCACCCAUGUACAGAUACCAGCCUCAUCUACGGCCCUUGGCAGCUGAGACAAUGGUGACGUGAUGGGCUUU,apparent Kd,MS2 coat protein [1]; [3],11.3 nM
same,apparent Kd,MS2 coat protein [1]; [4],16.2 nM
UGUAACAUGAGGAUCACCCAUGUGAGUGAUACCAGAUAAGUAGUAGUCCCUUGGCAGCAUAUUGGGCGAGUGUAUAGUCUAUGCG,apparent Kd,MS2 coat protein [1]; [5],146 nM
same,apparent Kd,MS2 coat protein [1]; [6],193 nM
UUACAUGAGGAUCACCCAUGUCAUAAUGAUACCAGAUAGUUAAUGAUCCCUUGGCAGCAUAAUACCUAGACAUUUAAGUCAUAGG,apparent Kd,MS2 coat protein [1]; [5],83.1 nM
same,apparent Kd,MS2 coat protein [1]; [6],41 nM
ACCUCACUCUCUGAUACCAGCUAAUAACAUGAGGAUCACCCAUGUCAGACUUGUAUUGAUAGCCCUUGGCAGCAGAGGUAACUGC,apparent Kd,MS2 coat protein [1]; [3],9.39 nM
same,apparent Kd,MS2 coat protein [1]; [4],11.3 nM
UAGGUGAUCUUCAACGGAAAACGUUGUGAUACCAGCCAACAAUACGGCCCUUGGCAGCACAUGAGGAUCACCCAUGUGUACACCG,apparent Kd,MS2 coat protein [1]; [3],29.4 nM
same,apparent Kd,MS2 coat protein [1]; [4],193 nM
AGAAUAACACAUGAGGAUCACCCAUGUGAUACCAGCUAGGAAACUAGCCCUUGGCAGCACAUAAGGUGAUCCAGCUGCCAAGAAU,apparent Kd,MS2 coat protein [1]; [3],137 nM
same,apparent Kd,MS2 coat protein [1]; [4],74.9 nM
CGAUCUUUCGAAAGAAGGAUCGAGUCUGAUACCAGAGACGAAAGUCUCCCUUGGCAGCAGUGCCAACAUGAGGAUCACCCAUGUU,apparent Kd,MS2 coat protein [1]; [5],15.8 nM
same,apparent Kd,MS2 coat protein [1]; [6],15.5 nM
ACAUGAGGAUCACCCAUGUGCCGUCUUGAUACCAGACGCGAAGUAGUCCCUUGGCAGCAAAUACGUGAGGGUCGCGCAUGUGUAA,apparent Kd,MS2 coat protein [1]; [3],24.1 nM
same,apparent Kd,MS2 coat protein [1]; [4],34.7 nM
ACAUGAGGAUCACCCAUGUUCCUCAUUGAUACCAGUGAAUUUAGACGCCCUUGGCAGCGAGUUUUUUUAUAAGAUUUUUUUUUUU,apparent Kd,MS2 coat protein [1]; [3],626 nM
same,apparent Kd,MS2 coat protein [1]; [4],1320 nM
UGCACCAUAAUCAUGUUGGUGCUAGGUGAUACCAGCAUCGAAAGAUGCCCUUGGCAGCACCAACAUGAGGAUCACCCAUGUAAUA,apparent Kd,MS2 coat protein [1]; [5],130 nM
same,apparent Kd,MS2 coat protein [1]; [6],99.8 nM
GCACCAGGUACGGAUACCAGCUGCCAGAGAUACAUGAGGAUCACCCAUGUGACCUGAUUUAGCCCUUGGCAGCUGUACCUGGUGC,apparent Kd,MS2 coat protein [1]; [5],466 nM
same,apparent Kd,MS2 coat protein [1]; [6],35.7 nM
UCUUUCUAUGUAGAUACCAGCAUGUUAUAUUUCUAAUGACAUGAGGAUCACCCAUGUAAAUGCCCUUGGCAGCUACAUUUUCUUU,apparent Kd,MS2 coat protein [1]; [5],23.1 nM
same,apparent Kd,MS2 coat protein [1]; [6],16 nM
AGCGACAUGCGUGAUACCAGCUACAUGAGGAUCACCCAUGUACGUAGGAAACUACUGUGUAGCCCUUGGCAGCAUAGUGCAUGUC,apparent Kd,MS2 coat protein [1]; [3],12.6 nM
same,apparent Kd,MS2 coat protein [1]; [4],57.1 nM
AUCAGUAGAACUGAUACCAGUCAAAGGCUUUGACCUCAUAACAUGAGGAUCACCCAUGUUGACCCUUGGCAGCAGUAGGCAAGGG,apparent Kd,MS2 coat protein [1]; [3],21.4 nM
same,apparent Kd,MS2 coat protein [1]; [4],35.1 nM
CGGUACAUGAGGAUCACCCAUGUGUCGGAUACCAGAGAGCCGUCUCUCCCUUGGCAGCUGGUUUUACAUGAGGAUCACCCAUGUG,apparent Kd,MS2 coat protein [1]; [3],13.6 nM
same,apparent Kd,MS2 coat protein [1]; [4],20.1 nM
CGGUGGUGAGGAUAUCAAAUGUGGAAGGAGAAGACACCCAGUGAGAAGGCACAUGAGGAUCACCCAUGUACAGC,apparent Kd,MS2 coat protein [2]; [7],10.7 nM
same,apparent Kd,MS2 coat protein [2]; [8],6 nM
AUAAAUUUUACACGUUGCUACAUGAGGAUCACCCAUGUGUGGAGAAGGGAUCUGCCUACAAGGAAUCAGGAUAUCCAACUGUUC,apparent Kd,MS2 coat protein [2]; [9],32.9 nM
same,apparent Kd,MS2 coat protein [2]; [10],51.6 nM
UUGUGUACUCGAGGAUAUAAUGGACUACAUGAGGAUCACCCAUGUAUACGCCCACAGAGCGUCUUUUAGAAGGCGACGCAUCAU,apparent Kd,MS2 coat protein [2]; [9],8.4 nM
same,apparent Kd,MS2 coat protein [2]; [10],7.85 nM
GAAGUCGCCGAGAAGGGAGCGAAACUCUCUAUCACAUGAGGAUCACCCAUGUAGUUCUCGUGAGCUCAGGAUAUCGUCGAACGC,apparent Kd,MS2 coat protein [2]; [7],14.5 nM
same,apparent Kd,MS2 coat protein [2]; [8],10.5 nM
AGUUACAAUGUCAGGAUAUUGCUCCCACGACGGAACAAGAAGGGACAUGAGGAUCACCCAUGUUAGUCUUCGUC,apparent Kd,MS2 coat protein [2]; [7],4.96 nM
same,apparent Kd,MS2 coat protein [2]; [8],5.98 nM
UACCCUCGAGGAUAUUAGCUAGCGAACAUGAGGAUCACCCAUGUGCAUCUUCCCAGCCGUUAAGAAGGCGAUUACC,apparent Kd,MS2 coat protein [2]; [7],93.1 nM
same,apparent Kd,MS2 coat protein [2]; [8],79.2 nM
CACCCAACUAUACAUGAGGAUCACCCAUGUUGAAAGUGCAACAGAAGGCCCUACUAAUAUAGGAGGGAGGAUAUGUGAACCGAA,apparent Kd,MS2 coat protein [2]; [9],62.5 nM
same,apparent Kd,MS2 coat protein [2]; [10],11.4 nM
CUACGCAUAGGAUAUGCCUACUGGGACAUGAGGAUCACCCAUGUGUUAUUAUCAGCUCCGGCAGAAGGAUGGUACU,apparent Kd,MS2 coat protein [2]; [7],29.1 nM
same,apparent Kd,MS2 coat protein [2]; [8],11.8 nM
UGGGAGUGAGGAUAUGUAUAUCUCAGGGCCGAGGAGAUGAAACAGAAGGCACAUGAGGAUCACCCAUGUUAUGA,apparent Kd,MS2 coat protein [2]; [7],25.3 nM
same,apparent Kd,MS2 coat protein [2]; [8],29.9 nM
CCAAAAUCGAAGAAGGCUAUGCGUACCAAUCUUAGAGGAUAUUCGACCUUAGCUAACAUGAGGAUCACCCAUGUGGGAAACACG,apparent Kd,MS2 coat protein [2]; [7],28 nM
same,apparent Kd,MS2 coat protein [2]; [8],19.5 nM
CCAUGGUUGACGGCCGCCACUCAUUAGUCUUUGAGGUUGGCACAUGAGGAUCACCCAUGUCUGCAGAGGACCGGGUCUCGCCACA,apparent Kd,"MS2 coat protein [2]; designed as: ON switch for tryptophan, no ligand",44.3 nM
same,apparent Kd,"MS2 coat protein [2]; ligand present: tryptophan, designed as: ON switch for tryptophan",44.2 nM
CAGGAGCUAGAGAAGGAGGUUACGCCCACGGACCUAGGAUAUCUGUUCUGAGUUACAUGAGGAUCACCCAUGUGUCCGCGGUGG,apparent Kd,MS2 coat protein [2]; [7],53.9 nM
same,apparent Kd,MS2 coat protein [2]; [8],33 nM
CUGUUCGUAGGAUAUACUGAAACACGGGACAUUCUGAUUAGACAUGAGGAUCACCCAUGUAGAAGGACGCACGU,apparent Kd,MS2 coat protein [2]; [7],17.4 nM
same,apparent Kd,MS2 coat protein [2]; [8],16.9 nM
CUAAGCUCGGACAAGGAUAUUAAUUACUAGACAUGAGGAUCACCCAUGUCAACAGACUGGAGGAUUAAGAAGGUGAUUGAAAACCC,apparent Kd,MS2 coat protein [2]; [9],21.8 nM
same,apparent Kd,MS2 coat protein [2]; [10],19.4 nM
AACAUGUGAGGAUAUAGUCAAAAUAGCACAAGUAACAUAAACUAGAAGGCACAUGAGGAUCACCCAUGUGAAUA,apparent Kd,MS2 coat protein [2]; [7],7.9 nM
same,apparent Kd,MS2 coat protein [2]; [8],10.6 nM
AAAGAACAUGAGGAUCACCCAUGUCAGGAUAUACAAAGACGUAGCAAAGCGGACUCAAGAAGAAGGGACAAGGA,apparent Kd,MS2 coat protein [2]; [7],12.8 nM
same,apparent Kd,MS2 coat protein [2]; [8],10.1 nM
CCUCGAACGGCAGGAUAUAUUGGUCAAAAUUCUAUAGAAGGGCCUCUCCCUGGAACAUGAGGAUCACCCAUGUGCGCACUUGUG,apparent Kd,MS2 coat protein [2]; [9],57.4 nM
same,apparent Kd,MS2 coat protein [2]; [10],61.9 nM
ACUAUACAUGAGGAUCACCCAUGUGGUCACAUAUGAGGAUAUAUGCGGCUGUCCCGGUCAAUAGAAGGCAUAUUUA,apparent Kd,MS2 coat protein [2]; [9],52 nM
same,apparent Kd,MS2 coat protein [2]; [10],53.5 nM
